A short description of data set [1]: (§1) Minimal motor impairment was measured in mouse by rotating rod test upon intraperitoneal administration. As to conditions: in vivo, ip. It counts as toxicity. The gist of the method:
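Mouse rotorod (rotating rod) test for minimal motor impairment after ip dosing, run alongside the MES and scMET screens. Reported as TD50 (mg/kg) ip with 95% confidence limits.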

Data set [2] deals with Rattus norvegicus. Kind of data set: Compound was tested for anticonvulsant activity by maximal electroshock seizure(MES) test in rat upon intraperitoneal administration. It is filed as functional. As to conditions: ip. In general terms: Protection in the maximal electroshock model is a classic sign of anticonvulsant action.
Data set [3] can be described thus: Minimal motor impairment was measured in rat by overt evidence of ataxia upon intraperitoneal administration. Particulars: in vivo, ip.
The test system of data set [4] is Mus musculus. Kind of data set: Anticonvulsant activity in mouse maximal electroshock seizure test following i.p. administration. It is filed as functional. As to conditions: ip. The essentials:
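Test agent given ip as a suspension at 30, 100 and 300 mg/kg to one to four mice, observed at 30 min and, in a separate test, at 4 h. Quantified values are ED50 (mg/kg) with 95% confidence limits.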

Data set [5] in a line: (§2) Ratio of TD50/ED50; TI indicates Therapeutic index. Particulars: read-out: TI. The gist of the method:
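Protective index calculated as TD50 (rotorod, ip) divided by MES ED50 (ip), both in mg/kg.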

The test system of data set [6] is Rattus norvegicus. In words: Minimal motor impairment was measured in rat by rotating rod test upon intraperitoneal administration. As to conditions: ip.
Data set [7] concerns Mus musculus. In words: Effective dose was determined by Maximum Electroshock Seizure test after intraperitoneal dose in mouse. Particulars: ip.
Data set [8] is described as follows: Toxic dose was measured in rat by rotating rod test. Particulars: in vivo.
Data set [9] in a line: Ratio of TD50/ED50. It is filed as ADME. Particulars: read-out: TI. The gist of the method: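 Maximal electroshock seizure ED50 was determined with ip dosing and reported in mg/kg with 95% confidence limits. TD50 was determined ip by the rotating rod test for minimal motor impairment, and in some cases by overt ataxia. Protective index = TD50/ED50.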
A short description of data set [10]: Toxic dose was measured in mouse by rotating rod test. Particulars: in vivo.
Data set [11] can be described thus: as §2.
Data set [12] relates to Mus musculus. Kind of data set: Ability to block seizures induced by bicuculline after intraperitoneal administration; NA indicates not active. It counts as functional, organism-based.
In data set [13] the test system is Mus musculus. The data set is described as §1. As to conditions: ip.
Data set [14] deals with Mus musculus. In words: Ability to block seizures induced by bicuculline after intraperitoneal administration. It is filed as functional. As to conditions: ip.

Drawing on ChEMBL document CHEMBL1130035, “Aroyl(aminoacyl)pyrroles, a new class of anticonvulsant agents” (J Med Chem, 1997), this text covers TD50, ED50 and selectivity ratio for 19 compounds.

Structures are written as SMILES. Activity calls are given as the source filed them. No cut-off for these calls is given here. A value given as a limit tells only on which side of the number the result lay.

For `Cn1cc(C(=O)CN2CCCC2)cc1C(=O)c1ccc(Cl)cc1`, the TD50 was 240 mg/kg in [1] and more than 500 mg/kg in data set [3]. In addition, the ED50 came out at 17.9 mg/kg in the data set with Rattus norvegicus [2] and 49.1 mg/kg in the data set on Mus musculus [4]. Also, in [5], the selectivity ratio is 4.89.

With `Cl.Cn1cc(C(=O)CNC23C[C@H]4C[C@@H](C2)C[C@@H](C3)C4)cc1C(=O)c1ccccc1Cl`, the TD50 in [1] was more than 250 mg/kg. Besides, in the data set on Mus musculus [4], the ED50 stood at 159 mg/kg. Further, the selectivity ratio in data set [5] is more than 1.57.

In the case of `Cn1cc(C(=O)c2ccc(Cl)cc2)cc1C(=O)CN1CCCCC1`, the TD50 in [1] stood at 141 mg/kg. In the data set with Mus musculus [4], this compound gave an ED50 of 59.7 mg/kg. The selectivity ratio in data set [5] stood at 2.36.

`CCN(CC)CC(=O)c1c(C)c(C(=O)c2ccc(Cl)cc2)n(C)c1C`: the TD50 is 37.7 mg/kg in data set [1] and more than 250 mg/kg in data set [3]. Besides, the ED50 came out at 15.5 mg/kg with Rattus norvegicus [2] and 10.3 mg/kg in the data set with Mus musculus [4]. For the same compound, in data set [5], the selectivity ratio came to 3.65.

For the compound `Cc1c(C(=O)CN2CCCC2)c(C)n(C)c1C(=O)c1ccc(Cl)cc1Cl.Cl`, the TD50 was 23.8 mg/kg in data set [1] and more than 200 mg/kg in data set [3]. Also, the ED50 amounted to 19 mg/kg in the data set with Rattus norvegicus [2] and 10.3 mg/kg with Mus musculus [4]. Also, in data set [5], the selectivity ratio came out at 2.3.

On to `Cn1cc(C(=O)CN2CCCCC2)cc1C(=O)c1ccc(Cl)cc1`, for which the TD50 in [1] came to 74.2 mg/kg; in data set [3], 342 mg/kg. The ED50 in the data set with Rattus norvegicus [2] came out at 8.4 mg/kg; with Mus musculus [4], 24.4 mg/kg. The selectivity ratio in data set [5] was 3.05.

In the case of `Cl.Cn1cc(C(=O)CN2CCCCCC2)cc1C(=O)c1ccc(Cl)cc1`, the TD50 in [1] is 46.1 mg/kg; in data set [3], more than 500 mg/kg. Further, the 50% effective dose (ED50) in the data set on Rattus norvegicus [2] came to 22 mg/kg; with Mus musculus [4], 27.5 mg/kg. The selectivity ratio in data set [5] was found to be 1.67.

As for `Cl.Cn1cc(C(=O)CN2CCOCC2)cc1C(=O)c1cccc(Cl)c1`, the TD50 was 110 mg/kg in [1] and more than 500 mg/kg in data set [3]. In addition, the ED50 in the data set on Rattus norvegicus [2] turned out to be 72 mg/kg; with Mus musculus [4] it was 37.4 mg/kg. The selectivity ratio in [5] came out at 2.96.

In data set [1], `Cn1cc(C(=O)CN2CCCC2)cc1C(=O)c1cccc(Cl)c1.[O-][Cl+3]([O-])([O-])O` displayed a TD50 of 55.6 mg/kg. In addition, the 50% effect level with Mus musculus [4] (ED50) was put at a dose of 16.5 mg/kg. In addition, the selectivity ratio in data set [5] came to 3.38.

In data set [1], `Cc1c(C(=O)CN2CCOCC2)c(C)n(C)c1C(=O)c1ccc(Cl)cc1` returned a TD50 of 233 mg/kg. The compound also registered an ED50 with Mus musculus [4] of 87.6 mg/kg. Further, the selectivity ratio in data set [5] amounted to 2.66.

As for `CCCC(CCC)C(=O)O` [VALPROIC ACID], in the data set on Rattus norvegicus [6], the TD50 was found to be 859 mg/kg.

In the data set with Mus musculus [7], `O=C1NC(=O)C(c2ccccc2)(c2ccccc2)N1` [PHENYTOIN] had an ED50 of 6.48 mg/kg. In addition, the TD50 was more than 500 mg/kg in data set [8] and 42.8 mg/kg in data set [10]. Further, the selectivity ratio in [9] was found to be 6.6.

As for `CCN(CC)CC(=O)c1cc(C(=O)c2ccc(OC)cc2)n(C)c1.Cl`, the TD50 in [1] was 45.1 mg/kg. Moreover, the ED50 with Mus musculus [4] was 33 mg/kg. Further, the selectivity ratio in data set [5] is 1.37.

On to `NC(=O)N1c2ccccc2C=Cc2ccccc21` [CARBAMAZEPINE], for which the ED50 with Rattus norvegicus [2] came out at 36 mg/kg; in the data set on Mus musculus [4], 9.9 mg/kg. Moreover, the selectivity ratio in data set [11] amounted to 4.93. Also, the ED50 result in the data set on Mus musculus [12] is “inactive”. This compound yielded a TD50 in the data set with Mus musculus [13] of 47.8 mg/kg.

Take `Cc1c(C(=O)CN2CCCC2)c(C)n(C)c1C(=O)c1ccc(Cl)cc1`: the TD50 amounted to 54.8 mg/kg in [1] and 203 mg/kg in data set [3]. The values for the ED50 in the data set on Rattus norvegicus [2] and in the data set on Mus musculus [4] were 16.2 mg/kg and 15.2 mg/kg, respectively. Also, the selectivity ratio in [5] amounted to 3.6.

As to `CCN(CC)CC(=O)c1c(C)c(C(=O)c2ccc(Cl)cc2Cl)n(C)c1C`, the TD50 in [1] is 50.6 mg/kg; in [3], more than 500 mg/kg. Moreover, the ED50 in the data set on Rattus norvegicus [2] was 19.4 mg/kg; in the data set with Mus musculus [4], 14.9 mg/kg. Also, the selectivity ratio in [5] turned out to be 3.38.

Regarding `O=C(CN1CCOCC1)c1c[nH]c(C(=O)c2ccc(Cl)cc2)c1`, the values for the TD50 in [1] and in data set [3] were 84.1 mg/kg and 88 mg/kg, respectively. The ED50 came out at 41 mg/kg with Rattus norvegicus [2] and 86.2 mg/kg in the data set on Mus musculus [4]. In data set [5], the selectivity ratio was 0.98.

On to `Cc1c(C(=O)CN2CCCCC2)c(C)n(C)c1C(=O)c1ccc(Cl)cc1`, for which the TD50 in data set [1] is 113 mg/kg; in data set [3], more than 500 mg/kg. In addition, the ED50 came out at 28.1 mg/kg with Rattus norvegicus [2], 23.9 mg/kg in the data set on Mus musculus [4] and 25.2 mg/kg in the data set on Mus musculus [14]. Moreover, the selectivity ratio in data set [5] worked out at 4.73.

As to `CCN(CC)CC(=O)c1cc(C(=O)c2ccc(Cl)cc2)n(C)c1.Cl`, the TD50 in [1] was 40.5 mg/kg; in data set [3], more than 500 mg/kg. This compound displayed an ED50 in the data set with Rattus norvegicus [2] of 19.3 mg/kg. Also, in data set [5], the selectivity ratio came out at 2.81.

A word on the TD50: it is the dose at which the toxic effect under study appears in half of the subjects. Low readings indicate harm at a small dose, high ones harm only at a large dose. Usually ED50 stands for the dose that gives a 50% effect, or the effect in half of the subjects.
